Laboratory results reported in ChEMBL document CHEMBL3120153, “Novel Quinoline-Based P2-P4 Macrocyclic Derivatives As Pan-Genotypic HCV NS3/4a Protease Inhibitors” (ACS Med Chem Lett, 2014).

What was measured:
NS3 protease [1] = biological target: NS3 protease (Hepatitis C virus subtype 1b, UniProt Q0ZMF1, R155K); experiment: Inhibition of Hepatitis C virus genotype 1b NS3/4A protease R155K mutant assessed as substrate cleavage using Ac-C(Eu)DDMEEAbu(COO)ASK(QSY7)-amide as substrate incubated for 30 mins prior to substrate addition by time-resolved fluorescence assay
NS3 protease [2] = biological target: NS3 protease (Hepatitis C virus subtype 1b, UniProt Q0ZMF1, D168Y); experiment: Inhibition of Hepatitis C virus genotype 1b NS3/4A protease D168Y mutant assessed as substrate cleavage using Ac-C(Eu)DDMEEAbu(COO)ASK(QSY7)-amide as substrate incubated for 30 mins prior to substrate addition by time-resolved fluorescence assay
[3] = Inhibition of Hepatitis C virus genotype 3a NS3/4A protease assessed as substrate cleavage using Ac-C(Eu)DDMEEAbu(COO)ASK(QSY7)-amide as substrate incubated for 30 mins prior to substrate addition by time-resolved fluorescence assay; set-up: species or system Hepatitis C virus subtype 3a
NS3 protease [4] = biological target: NS3 protease (Hepatitis C virus subtype 1b, UniProt Q0ZMF1, A156V); experiment: Inhibition of Hepatitis C virus genotype 1b NS3/4A protease A156V mutant assessed as substrate cleavage using Ac-C(Eu)DDMEEAbu(COO)ASK(QSY7)-amide as substrate incubated for 30 mins prior to substrate addition by time-resolved fluorescence assay
[5] = Inhibition of Hepatitis C virus genotype 1b NS3/4A protease assessed as substrate cleavage using Ac-C(Eu)DDMEEAbu(COO)ASK(QSY7)-amide as substrate incubated for 30 mins prior to substrate addition by time-resolved fluorescence assay; set-up: species or system Hepatitis C virus subtype 1b
NS3 protease [6] = biological target: NS3 protease (Hepatitis C virus subtype 1b, UniProt Q0ZMF1, A156T); experiment: Inhibition of Hepatitis C virus genotype 1b NS3/4A protease A156T mutant assessed as substrate cleavage using Ac-C(Eu)DDMEEAbu(COO)ASK(QSY7)-amide as substrate incubated for 30 mins prior to substrate addition by time-resolved fluorescence assay
[7] = AUC in rat at 5 mg/kg, po; format: ADME, organism-based; set-up: dose 5 mg/kg, route oral; details: plasma
In short: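 Rats were dosed orally at 5 mg/kg, with the compound given in methyl cellulose vehicle.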

Work on `C=C[C@@H]1C[C@]1(NC(=O)[C@@H]1C[C@@H]2CN1C(=O)[C@H](C1CCCCC1)NC(=O)O[C@@H]1C[C@H]1CCCCCc1c(nc3ccccc3c1OC1CCN(CCOC(F)(F)F)CC1)O2)C(=O)NS(=O)(=O)C1(C)CC1` yielded an IC50 (NS3 protease [1]) of 0.15 nM, an IC50 (NS3 protease [2]) of 0.48 nM and an IC50 [3] of 1.22 nM. It also gave an IC50 (NS3 protease [4]) of 1.58 nM, an IC50 [5] of 0.15 nM and an IC50 (NS3 protease [6]) of 1.32 nM.

`C=C[C@@H]1C[C@]1(NC(=O)[C@@H]1C[C@@H]2CN1C(=O)[C@H](C1CCCCC1)NC(=O)O[C@@H]1C[C@H]1CCCCCc1c(nc3ccccc3c1OC1CCN(CCOC)CC1)O2)C(=O)NS(=O)(=O)C1(C)CC1` gave an IC50 (NS3 protease [1]) of 0.18 nM, an IC50 (NS3 protease [2]) of 0.15 nM and an IC50 [3] of 1.32 nM. It also gave an IC50 (NS3 protease [4]) of 1.46 nM, an IC50 [5] of 0.02 nM and an IC50 (NS3 protease [6]) of 1.96 nM.

`C=C[C@@H]1C[C@]1(NC(=O)[C@@H]1C[C@@H]2CN1C(=O)[C@H](C1CCCCC1)NC(=O)O[C@@H]1C[C@H]1CCCCCc1c(nc3ccccc3c1OCCCN1CCN(C)CC1)O2)C(=O)NS(=O)(=O)C1(C)CC1` gave an IC50 (NS3 protease [1]) of 0.05 nM, an IC50 (NS3 protease [2]) of 0.38 nM and an IC50 [3] of 1.15 nM. The IC50 (NS3 protease [4]) was 0.26 nM, the IC50 [5] was 0.01 nM and the AUC [7] was 0.1 µM·h. The IC50 (NS3 protease [6]) was 0.5 nM.

`C=C[C@@H]1C[C@]1(NC(=O)[C@@H]1C[C@@H]2CN1C(=O)[C@H](C1CCCCC1)NC(=O)O[C@@H]1C[C@H]1CCCCCc1c(nc3ccccc3c1OCCCN1CC(F)C1)O2)C(=O)NS(=O)(=O)C1(C)CC1` gave an IC50 (NS3 protease [1]) of 0.16 nM, an IC50 (NS3 protease [2]) of 0.79 nM and an IC50 [3] of 4.45 nM. The IC50 (NS3 protease [4]) was 0.97 nM, the IC50 [5] was 0.02 nM and the IC50 (NS3 protease [6]) was 1.95 nM.

`C=C[C@@H]1C[C@]1(NC(=O)[C@@H]1C[C@@H]2CN1C(=O)[C@H](C1CCCCC1)NC(=O)O[C@@H]1C[C@H]1CCCCCc1c(nc3ccccc3c1OC1CCOCC1)O2)C(=O)NS(=O)(=O)C1(C)CC1` gave an IC50 (NS3 protease [1]) of 0.26 nM, an IC50 (NS3 protease [2]) of 2.07 nM and an IC50 [3] of 11 nM. It also gave an IC50 (NS3 protease [4]) of 3.4 nM, an IC50 [5] of 0.03 nM and an IC50 (NS3 protease [6]) of 4.1 nM.

`C=C[C@@H]1C[C@]1(NC(=O)[C@@H]1C[C@@H]2CN1C(=O)[C@H](C1CCCCC1)NC(=O)O[C@@H]1C[C@H]1CCCCCc1c(nc3ccccc3c1OC1CCN(C(=O)OC(C)(C)C)CC1)O2)C(=O)NS(=O)(=O)C1(C)CC1` gave an IC50 (NS3 protease [1]) of 1.31 nM, an IC50 (NS3 protease [2]) of 13.5 nM and an IC50 [3] of 191 nM. For the same compound, the IC50 (NS3 protease [4]) was 14.5 nM, the IC50 [5] was 0.16 nM and the IC50 (NS3 protease [6]) was 21.1 nM.

`C=C[C@@H]1C[C@]1(NC(=O)[C@@H]1C[C@@H]2CN1C(=O)[C@H](C(C)(C)C)NC(=O)O[C@@H]1C[C@H]1CCCCCc1c(nc3ccccc3c1O[C@H]1C[C@H]3CC[C@@H](C1)N3CCOC)O2)C(=O)NS(=O)(=O)C1(C)CC1` showed an IC50 (NS3 protease [1]) of 0.02 nM, an IC50 (NS3 protease [2]) of 0.06 nM and an IC50 [3] of 0.14 nM. It also gave an IC50 (NS3 protease [4]) of 0.71 nM, an IC50 [5] of 0.01 nM and an IC50 (NS3 protease [6]) of 0.48 nM.

Compound `C=C[C@@H]1C[C@]1(NC(=O)[C@@H]1C[C@@H]2CN1C(=O)[C@H](C1CCCCC1)NC(=O)O[C@@H]1C[C@H]1CCCCCc1c(nc3ccccc3c1OCCCNC1CCC1)O2)C(=O)NS(=O)(=O)C1(C)CC1` has an IC50 (NS3 protease [1]) of 0.1 nM, an IC50 (NS3 protease [2]) of 0.3 nM and an IC50 [3] of 1.2 nM. It also gave an IC50 (NS3 protease [4]) of 0.3 nM, an IC50 [5] of 0.02 nM and an IC50 (NS3 protease [6]) of 0.4 nM.

`C=C[C@@H]1C[C@]1(NC(=O)[C@@H]1C[C@@H]2CN1C(=O)[C@H](C1CCCCC1)NC(=O)O[C@@H]1C[C@H]1CCCCCc1c(nc3ccccc3c1OC1CCN(CC(F)(F)F)CC1)O2)C(=O)NS(=O)(=O)C1(C)CC1` showed an IC50 (NS3 protease [1]) of 3.4 nM, an IC50 (NS3 protease [2]) of 12.9 nM and an IC50 [3] of 104 nM. The IC50 (NS3 protease [4]) was 27.2 nM, the IC50 [5] was 0.4 nM and the IC50 (NS3 protease [6]) was 26.1 nM.

With `C=C[C@@H]1C[C@]1(NC(=O)[C@@H]1C[C@@H]2CN1C(=O)[C@H](C1CCCCC1)NC(=O)O[C@@H]1C[C@H]1CCCCCc1c(nc3ccccc3c1OCCCNC1CC(F)(F)C1)O2)C(=O)NS(=O)(=O)C1(C)CC1` the IC50 (NS3 protease [1]) was 0.18 nM, the IC50 (NS3 protease [2]) was 0.32 nM and the IC50 [3] was 2 nM. It also gave an IC50 (NS3 protease [4]) of 0.38 nM, an IC50 [5] of 0.01 nM and an IC50 (NS3 protease [6]) of 0.53 nM.

`C=C[C@@H]1C[C@]1(NC(=O)[C@@H]1C[C@@H]2CN1C(=O)[C@H](C1CCCCC1)NC(=O)O[C@@H]1C[C@H]1CCCCCc1c(nc3ccccc3c1OCCCN1CC(F)(F)C1)O2)C(=O)NS(=O)(=O)C1(C)CC1` gave an IC50 (NS3 protease [1]) of 0.5 nM, an IC50 (NS3 protease [2]) of 2 nM and an IC50 [3] of 7.55 nM. The IC50 (NS3 protease [4]) was 1.3 nM, the IC50 [5] was 0.03 nM and the IC50 (NS3 protease [6]) was 3.75 nM.
